Test results as given in ChEMBL document CHEMBL1135955, “Substituted benzocyloheptenes as potent and selective alpha(v) integrin antagonists” (Bioorg Med Chem Lett, 2002).

Key:
Homo sapiens = species: Homo sapiens; assay: Oral absorption using Caco-2 cell monolayers.; type: ADME; settings: in vitro
Integrin alpha-V/beta-5 = Integrin alpha-V/beta-5 (Homo sapiens, UniProt P06756+P18084); assay: Displacement of vitronectin from human integrin alphaV-beta5; type: protein-complex assay
Method in brief: (§1)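 Purified-receptor ligand-binding assay on human integrins αvβ3 and αvβ5 (vitronectin displacement) and αIIbβ3 (receptor from platelets). Bound ligand was detected indirectly by colorimetric reading after adding an anti-biotin antibody coupled to alkaline phosphatase. IC50 came from sigmoid variable-slope fits of dose–response data from at least two experiments per compound.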

[1] = target: Integrin alpha-IIb/beta-3 (Homo sapiens, UniProt P05106+P08514); assay: Displacement of fibrinogen from Human integrin alphaIIb-beta3; type: protein-complex assay; method in brief: as §1
IGROV-1 = assay: Cellular adhesion inhibitory concentration with IGROV-1 cell line.; type: functional, cell-based; settings: Homo sapiens
Method in brief: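 Human ovarian carcinoma IGROV-1 cells were preincubated with compound before adhesion. They were then washed, fixed and stained with crystal violet, and adhesion was quantified by image analysis. IC50 came from sigmoid variable-slope fits of dose–response sets from at least two experiments.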

Integrin alpha-V/beta-3 = Integrin alpha-V/beta-3 (Homo sapiens, UniProt P05106+P06756); assay: Displacement of vitronectin from Human integrin alphaV-beta3; type: protein-complex assay; method in brief: as §1
Integrin alpha-V/beta-3, sequence (P05106 27-788 limits assumed): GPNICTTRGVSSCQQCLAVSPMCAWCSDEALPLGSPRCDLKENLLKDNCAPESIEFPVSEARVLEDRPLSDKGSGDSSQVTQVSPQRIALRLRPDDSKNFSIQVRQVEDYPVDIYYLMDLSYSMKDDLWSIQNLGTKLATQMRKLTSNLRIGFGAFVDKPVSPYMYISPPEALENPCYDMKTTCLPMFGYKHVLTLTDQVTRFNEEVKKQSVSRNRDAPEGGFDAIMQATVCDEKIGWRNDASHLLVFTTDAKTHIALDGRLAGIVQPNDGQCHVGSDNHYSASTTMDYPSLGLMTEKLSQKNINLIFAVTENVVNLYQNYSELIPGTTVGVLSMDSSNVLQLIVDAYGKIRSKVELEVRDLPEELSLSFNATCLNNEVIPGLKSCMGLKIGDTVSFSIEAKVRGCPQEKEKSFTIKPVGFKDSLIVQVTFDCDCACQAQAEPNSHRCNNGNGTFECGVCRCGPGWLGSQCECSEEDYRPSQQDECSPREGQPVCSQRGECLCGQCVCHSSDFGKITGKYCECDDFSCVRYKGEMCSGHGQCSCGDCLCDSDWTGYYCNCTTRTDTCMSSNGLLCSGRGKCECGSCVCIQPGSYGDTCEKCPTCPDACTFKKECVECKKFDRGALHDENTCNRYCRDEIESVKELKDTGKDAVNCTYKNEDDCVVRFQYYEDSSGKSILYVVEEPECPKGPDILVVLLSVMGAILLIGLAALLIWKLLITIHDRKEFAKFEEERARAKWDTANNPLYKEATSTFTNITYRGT
Integrin alpha-V/beta-3, sequence (P06756 31-889 limits assumed): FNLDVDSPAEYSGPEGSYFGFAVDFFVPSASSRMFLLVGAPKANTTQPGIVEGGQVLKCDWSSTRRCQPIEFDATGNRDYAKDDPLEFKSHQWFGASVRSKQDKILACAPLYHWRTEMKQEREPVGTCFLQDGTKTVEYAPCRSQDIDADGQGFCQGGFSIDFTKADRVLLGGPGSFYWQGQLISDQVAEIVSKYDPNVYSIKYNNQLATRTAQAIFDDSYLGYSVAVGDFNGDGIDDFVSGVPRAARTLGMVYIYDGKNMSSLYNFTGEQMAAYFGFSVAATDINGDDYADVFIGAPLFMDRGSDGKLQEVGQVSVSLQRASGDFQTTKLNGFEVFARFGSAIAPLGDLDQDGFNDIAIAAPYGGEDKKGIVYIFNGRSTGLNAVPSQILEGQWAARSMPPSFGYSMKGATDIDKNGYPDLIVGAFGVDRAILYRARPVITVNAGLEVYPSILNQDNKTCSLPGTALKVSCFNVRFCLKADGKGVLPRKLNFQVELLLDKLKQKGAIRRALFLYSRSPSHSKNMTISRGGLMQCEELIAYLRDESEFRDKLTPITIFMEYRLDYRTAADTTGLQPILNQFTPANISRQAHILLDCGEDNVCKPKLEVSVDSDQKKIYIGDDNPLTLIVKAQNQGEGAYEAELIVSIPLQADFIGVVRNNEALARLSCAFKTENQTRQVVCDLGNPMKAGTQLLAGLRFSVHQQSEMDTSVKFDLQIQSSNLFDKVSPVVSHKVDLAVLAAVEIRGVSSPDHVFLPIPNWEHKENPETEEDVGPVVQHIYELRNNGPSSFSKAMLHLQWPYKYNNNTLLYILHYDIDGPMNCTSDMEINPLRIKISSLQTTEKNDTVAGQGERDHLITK
Integrin alpha-V/beta-3, sequence (P06756 891-1048 limits assumed): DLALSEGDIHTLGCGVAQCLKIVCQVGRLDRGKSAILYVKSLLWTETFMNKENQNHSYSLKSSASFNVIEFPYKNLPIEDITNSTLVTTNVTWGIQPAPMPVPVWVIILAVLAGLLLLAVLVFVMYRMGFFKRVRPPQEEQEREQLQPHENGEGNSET

Integrin alpha-V/beta-5, sequence (P06756 31-889 limits assumed): as the sequence (P06756 31-889 limits assumed) above
Integrin alpha-V/beta-5, sequence (P06756 891-1048 limits assumed): as the sequence (P06756 891-1048 limits assumed) above
Integrin alpha-V/beta-5, sequence (P18084 24-799 limits assumed): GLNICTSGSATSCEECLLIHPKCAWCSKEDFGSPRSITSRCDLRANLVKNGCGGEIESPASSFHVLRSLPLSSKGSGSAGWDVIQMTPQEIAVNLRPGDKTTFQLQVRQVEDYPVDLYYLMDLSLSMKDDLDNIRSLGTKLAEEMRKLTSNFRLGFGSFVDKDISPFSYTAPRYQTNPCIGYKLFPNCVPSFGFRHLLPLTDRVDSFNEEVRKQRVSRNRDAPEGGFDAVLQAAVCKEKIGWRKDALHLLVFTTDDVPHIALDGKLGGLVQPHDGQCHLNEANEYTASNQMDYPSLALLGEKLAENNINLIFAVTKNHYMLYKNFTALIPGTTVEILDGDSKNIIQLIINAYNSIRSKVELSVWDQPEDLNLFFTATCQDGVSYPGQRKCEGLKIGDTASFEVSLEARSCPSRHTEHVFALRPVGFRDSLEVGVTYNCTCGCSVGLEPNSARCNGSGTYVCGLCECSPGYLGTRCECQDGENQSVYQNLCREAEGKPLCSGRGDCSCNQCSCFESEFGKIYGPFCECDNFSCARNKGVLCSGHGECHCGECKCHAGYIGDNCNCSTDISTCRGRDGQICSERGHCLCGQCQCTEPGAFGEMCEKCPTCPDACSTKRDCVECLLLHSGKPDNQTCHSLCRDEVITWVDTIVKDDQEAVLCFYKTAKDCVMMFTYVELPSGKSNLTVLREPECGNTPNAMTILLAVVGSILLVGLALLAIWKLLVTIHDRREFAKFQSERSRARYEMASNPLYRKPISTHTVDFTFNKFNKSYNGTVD
Integrin alpha-IIb/beta-3, sequence (P05106 27-788 limits assumed): as the sequence (P05106 27-788 limits assumed) above
Integrin alpha-IIb/beta-3, sequence (P08514 32-887 limits assumed): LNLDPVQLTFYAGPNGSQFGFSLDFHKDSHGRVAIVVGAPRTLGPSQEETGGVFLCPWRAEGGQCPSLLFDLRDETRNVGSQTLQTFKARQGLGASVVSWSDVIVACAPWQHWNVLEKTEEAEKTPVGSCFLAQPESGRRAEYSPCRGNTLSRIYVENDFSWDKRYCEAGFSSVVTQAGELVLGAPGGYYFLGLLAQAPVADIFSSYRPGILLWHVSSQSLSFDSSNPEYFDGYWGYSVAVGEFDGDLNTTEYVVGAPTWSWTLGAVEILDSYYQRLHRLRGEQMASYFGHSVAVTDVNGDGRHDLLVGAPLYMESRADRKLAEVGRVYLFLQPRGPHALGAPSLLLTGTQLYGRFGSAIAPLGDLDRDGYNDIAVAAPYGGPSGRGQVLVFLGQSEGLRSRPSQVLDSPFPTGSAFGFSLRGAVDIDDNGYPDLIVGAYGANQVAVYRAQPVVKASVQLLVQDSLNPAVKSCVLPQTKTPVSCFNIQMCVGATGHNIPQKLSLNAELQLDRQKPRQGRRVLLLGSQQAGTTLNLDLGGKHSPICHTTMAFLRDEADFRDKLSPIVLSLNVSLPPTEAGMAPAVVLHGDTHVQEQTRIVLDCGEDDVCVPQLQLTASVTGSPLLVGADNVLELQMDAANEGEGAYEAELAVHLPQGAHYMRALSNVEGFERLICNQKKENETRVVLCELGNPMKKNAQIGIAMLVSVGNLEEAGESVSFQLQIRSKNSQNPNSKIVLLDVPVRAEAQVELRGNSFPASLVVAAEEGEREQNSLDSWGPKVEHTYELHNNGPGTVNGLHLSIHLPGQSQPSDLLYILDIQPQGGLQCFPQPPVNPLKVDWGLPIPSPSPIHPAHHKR
Integrin alpha-IIb/beta-3, sequence (P08514 891-1039 limits assumed): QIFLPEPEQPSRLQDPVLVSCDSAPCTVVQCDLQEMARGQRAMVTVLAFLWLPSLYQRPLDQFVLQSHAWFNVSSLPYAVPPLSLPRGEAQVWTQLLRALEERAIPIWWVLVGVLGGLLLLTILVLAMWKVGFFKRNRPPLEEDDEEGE

Absorption (Homo sapiens) [%]	IC50 (Integrin alpha-V/beta-5) [nM]	IC50 [1] [nM]	IC50 (IGROV-1) [nM]	IC50 (Integrin alpha-V/beta-3) [nM]	Structure (SMILES)
92	0.3	1490	6.9	0.3	O=C(O)CC1CC(CNC(=O)CCCc2ccc3c(n2)NCCC3)=CCc2ccccc21 (stereo not given)
93	22	1700	338	584	O=C(O)CC1CC(CNC(=O)CCNc2ccccn2)=CCc2ccccc21 (stereo not given)
< 20	0.1	330	2.7	0.2	O=C(O)CC1CC(CNC(=O)CCCNC2=NCCCN2)=CCc2ccccc21 (stereo not given)
96	20	> 10000	40	45	O=C(O)CC1CC(CNC(=O)CCCNc2nccs2)=CCc2ccccc21 (stereo not given)
96	0.9	1200	12	2.7	O=C(O)CC1CC(CNC(=O)CCCCNc2ccccn2)=CCc2ccccc21 (stereo not given)
94	40	667	2030	68	CN(CCCC(=O)NCC1=CCc2ccccc2C(CC(=O)O)C1)c1ccccn1 (stereo not given)
< 20	0.5	1020	1.8	0.6	O=C(O)CC1CC(CNC(=O)CCCNc2nc3ccccc3[nH]2)=CCc2ccccc21 (stereo not given)
95	0.8	4360	2	1.9	O=C(O)CC1CC(CNC(=O)CCCNc2ccccn2)=CCc2ccccc21 (stereo not given)
< 20	0.2	110	18	0.3	O=C(O)CC1CC(CNC(=O)CCCNC2=NCCN2)=CCc2ccccc21 (stereo not given)
23	119	552	2700	842	O=C(O)CC1CC(CNC(=O)CCNCc2ccccn2)=CCc2ccccc21 (stereo not given)
